Calls of active or inactive are those of the source. The calls are words filed in the database; no cut-off is given here.
What was measured:
[1] = Stability in mouse liver microsomes assessed as half life at 1 uM preincubated for 10 mins followed by reaction initiation measured upto 60 mins in presence of NADPH; format: ADME, Microsome; conditions: time < 70 min
Procedure, shortened: (§1)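 Compound at 1 μM final was incubated with 0.5 mg/mL mouse, rat, dog, monkey or human liver microsomes in 100 mM PBS, pH 7.4, with 1 mM NADPH at 37 °C after a 10 min preincubation. Reactions were stopped at 0, 5, 15, 30 and 60 min with ice-cold acetonitrile containing tolbutamide. Supernatants were taken for bioanalysis.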

[2] = Stability in dog liver microsomes assessed as intrinsic clearance measured per mg protein at 1 uM preincubated for 10 mins followed by reaction initiation measured upto 60 mins in presence of NADPH; format: ADME, Canis lupus familiaris, Microsome; conditions: time < 70 min, read-out: CLH; procedure, shortened: as §1
[3] = Half life in BALB/c mouse at 2 mg/kg, iv measured for 24 hrs by LCMS analysis; format: ADME, organism-based; conditions: in vivo
Procedure, shortened: (§2)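 Male Balb/c mice, 9 per group, dosed intravenously at 2 mg/kg. Blood was drawn into EDTA-K2 tubes at 0.083, 0.25, 0.5, 1, 2, 4, 6, 8 and 24 h. Plasma was separated by centrifugation at 2000 g for 10 min and precipitated with acetonitrile containing tolbutamide internal standard. Analysis was by LC-MS on a polar C18 column with a water/acetonitrile 0.1% formic acid gradient.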

[4] = target: T1, Protein cereblon/Tyrosine-protein kinase BTK (Homo sapiens) (UniProt Q06187+Q96SW2); assay: PROTAC activity at CRBN/ BTK in human Ramos cells assessed as induction of BTK degradation at 100 nM incubated for 24 hrs by immunoblot analysis relative to control; format: cell-based
Procedure, shortened: (§3)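 Ramos cells in supplemented RPMI 1640 were plated at 3×10^5 cells/well and treated with compound for 24 h. Lysates in SDS sample buffer were heated at 100 °C for 15 min and run on 10% SDS-PAGE, then transferred to PVDF. Membranes were probed overnight at 4 °C for BTK, GSPT1 and β-actin.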

[5] = Half life in BALB/c mouse at 5 mg/kg, po measured for 24 hrs by LCMS analysis; format: ADME, organism-based; conditions: in vivo
Procedure, shortened: (§4)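 Male Balb/c mice, 9 per group, dosed intragastrically at 5 mg/kg; the same compounds were also given iv at 2 mg/kg. Blood was drawn into EDTA-K2 tubes at 0.25, 0.5, 1, 2, 4, 6, 8 and 24 h. Plasma proteins were precipitated with acetonitrile containing tolbutamide. Quantification was by LC-MS on a C18 column with a formic acid water/acetonitrile gradient.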

[6] = Solubility in DMSO:Cremophor EL:1xPBS mixture at 10 mg/ml; format: physicochemical
[7] = Clearance in BALB/c mouse at 2 mg/kg, iv measured for 24 hrs by LCMS analysis; format: ADME, organism-based; conditions: in vivo; procedure, shortened: as §2
[8] = Stability in monkey liver microsomes assessed as half life at 1 uM preincubated for 10 mins followed by reaction initiation measured upto 60 mins in presence of NADPH; format: ADME, Macaca mulatta, Microsome; conditions: rhesus monkey, time < 70 min; procedure, shortened: as §1
[9] = target: T1, Protein cereblon/Tyrosine-protein kinase BTK (Homo sapiens); assay: PROTAC activity at CRBN/ BTK in human Ramos cells assessed as induction of BTK degradation at 30 nM incubated for 24 hrs by immunoblot analysis; format: cell-based; procedure, shortened: as §3
[10] = Cmax in BALB/c mouse at 5 mg/kg, po measured for 24 hrs by LCMS analysis; format: ADME, organism-based; set-up: dose 5 mg/kg, time 24 hrs, route po; conditions: in vivo; procedure, shortened: as §4
[11] = AUClast in BALB/c mouse at 5 mg/kg, po measured for 24 hrs by LCMS analysis; format: ADME, organism-based; set-up: dose 5 mg/kg, time 24 hrs, route po; conditions: in vivo; procedure, shortened: as §4
[12] = Stability in rat liver microsomes assessed as intrinsic clearance measured per mg protein at 1 uM preincubated for 10 mins followed by reaction initiation measured upto 60 mins in presence of NADPH; format: ADME, Microsome; conditions: time < 70 min, read-out: CLH; procedure, shortened: as §1
[13] = Apparent permeability across basal to apical side in MDCK-II cells at 10 uM measured for 120 mins by LC-MS/MS analysis; format: ADME, cell-based, Canis lupus familiaris; conditions: dog
Procedure, shortened: (§5)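 MDCK monolayers were grown on Transwell inserts (5 x 10^4 cells/cm²) and used at day 5. Compound at 10 μM in HBSS with 10 mM Hepes, pH 7.40, was dosed apically or basolaterally and incubated at 37±1 °C. Lucifer yellow passage below 1% confirmed monolayer integrity.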

[14] = AUClast in BALB/c mouse at 2 mg/kg, iv measured for 24 hrs by LCMS analysis; format: ADME, organism-based; set-up: time 24 hrs, dose 2 mg/kg, route iv; conditions: in vivo; procedure, shortened: as §2
[15] = Stability in mouse liver microsomes assessed as intrinsic clearance measured per mg protein at 1 uM preincubated for 10 mins followed by reaction initiation measured upto 60 mins in presence of NADPH; format: ADME, Microsome; conditions: time < 70 min, read-out: CLH; procedure, shortened: as §1
[16] = Tmax in BALB/c mouse at 5 mg/kg, po measured for 24 hrs by LCMS analysis; format: ADME, organism-based; conditions: in vivo; procedure, shortened: as §4
[17] = Stability in monkey liver microsomes assessed as intrinsic clearance measured per mg protein at 1 uM preincubated for 10 mins followed by reaction initiation measured upto 60 mins in presence of NADPH; format: ADME, Macaca mulatta, Microsome; conditions: rhesus monkey, time < 70 min, read-out: CLH; procedure, shortened: as §1
[18] = Apparent permeability across apical to basal side in MDCK-II cells assessed as compound recovery at 10 uM measured for 120 mins by LC-MS/MS analysis; format: ADME, cell-based, Canis lupus familiaris; conditions: dog, read-out: Drug recovery
Procedure, shortened: as §5, with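 “°C. Receiver and donor samples were taken at 120 min and quantified by LC-MS/MS against an internal standard.” for “°C.”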

[19] = target: T1, Protein cereblon/Tyrosine-protein kinase BTK (Homo sapiens); assay: PROTAC activity at CRBN/ BTK in human DOHH-2 cells assessed as induction of BTK degradation at 1.2 to 300 nM incubated for 24 hrs by immunoblot analysis; format: cell-based; conditions: dose 1.2-300 nM
Procedure, shortened: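 DOHH2 cells were grown in RPMI 1640 with 10% FBS, 1% penicillin-streptomycin, 1% nonessential amino acids and 50 µM 2-mercaptoethanol at 37 °C under 5% CO₂. Cells were treated with compound at various concentrations, lysed in SDS buffer and separated on 10% SDS-PAGE. Blots were transferred to PVDF and probed for BTK, with β-actin as loading control.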

[20] = Apparent permeability across basal to apical side in MDCK-II cells assessed as compound recovery at 10 uM measured for 120 mins by LC-MS/MS analysis; format: ADME, cell-based, Canis lupus familiaris; conditions: dog, read-out: Drug recovery
Procedure, shortened: as §5, with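 “°C. Receiver and donor samples were taken at 120 min and quantified by LC-MS/MS against an internal standard.” for “°C.”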

[21] = Apparent volume of distribution in BALB/c mouse at 2 mg/kg, iv measured for 24 hrs by LCMS analysis; format: ADME, organism-based; conditions: in vivo, read-out: Vz; procedure, shortened: as §2
[22] = Stability in human liver microsomes assessed as intrinsic clearance measured per mg protein at 1 uM preincubated for 10 mins followed by reaction initiation measured upto 60 mins in presence of NADPH; format: ADME, Microsome; conditions: time < 70 min, read-out: CLH; procedure, shortened: as §1
[23] = Stability in dog liver microsomes assessed as half life at 1 uM preincubated for 10 mins followed by reaction initiation measured upto 60 mins in presence of NADPH; format: ADME, Canis lupus familiaris, Microsome; conditions: time < 70 min; procedure, shortened: as §1
[24] = Solubility in DMSO:Cremophor EL:1xPBS mixture at 10 mg/ml incubated for 7 days; format: physicochemical; conditions: 168 h, time 7 day
[25] = Oral bioavailability in BALB/c mouse at 5 mg/kg measured for 24 hrs by LCMS analysis; format: ADME, organism-based; conditions: in vivo; procedure, shortened: as §4
[26] = Stability in human liver microsomes assessed as half life at 1 uM preincubated for 10 mins followed by reaction initiation measured upto 60 mins in presence of NADPH; format: ADME, Microsome; conditions: time < 70 min; procedure, shortened: as §1
[27] = Apparent permeability across apical to basal side in MDCK-II cells at 10 uM measured for 120 mins by LC-MS/MS analysis; format: ADME, cell-based, Canis lupus familiaris; conditions: dog; procedure, shortened: as §5
[28] = Stability in rat liver microsomes assessed as half life at 1 uM preincubated for 10 mins followed by reaction initiation measured upto 60 mins in presence of NADPH; format: ADME, Microsome; conditions: time < 70 min; procedure, shortened: as §1
[29] = target: T1, Protein cereblon/Tyrosine-protein kinase BTK (Homo sapiens); assay: PROTAC activity at CRBN/ BTK in human Ramos cells assessed as induction of BTK degradation at 300 nM incubated for 24 hrs by immunoblot analysis relative to control; format: cell-based; procedure, shortened: as §3
[30] = target: T1, Protein cereblon/Tyrosine-protein kinase BTK (Homo sapiens); assay: PROTAC activity at CRBN/ BTK in human Ramos cells assessed as induction of BTK degradation at 500 nM incubated for 24 hrs by immunoblot analysis relative to control; format: cell-based; procedure, shortened: as §3

T1 sequence (Q06187 2-659 limits assumed): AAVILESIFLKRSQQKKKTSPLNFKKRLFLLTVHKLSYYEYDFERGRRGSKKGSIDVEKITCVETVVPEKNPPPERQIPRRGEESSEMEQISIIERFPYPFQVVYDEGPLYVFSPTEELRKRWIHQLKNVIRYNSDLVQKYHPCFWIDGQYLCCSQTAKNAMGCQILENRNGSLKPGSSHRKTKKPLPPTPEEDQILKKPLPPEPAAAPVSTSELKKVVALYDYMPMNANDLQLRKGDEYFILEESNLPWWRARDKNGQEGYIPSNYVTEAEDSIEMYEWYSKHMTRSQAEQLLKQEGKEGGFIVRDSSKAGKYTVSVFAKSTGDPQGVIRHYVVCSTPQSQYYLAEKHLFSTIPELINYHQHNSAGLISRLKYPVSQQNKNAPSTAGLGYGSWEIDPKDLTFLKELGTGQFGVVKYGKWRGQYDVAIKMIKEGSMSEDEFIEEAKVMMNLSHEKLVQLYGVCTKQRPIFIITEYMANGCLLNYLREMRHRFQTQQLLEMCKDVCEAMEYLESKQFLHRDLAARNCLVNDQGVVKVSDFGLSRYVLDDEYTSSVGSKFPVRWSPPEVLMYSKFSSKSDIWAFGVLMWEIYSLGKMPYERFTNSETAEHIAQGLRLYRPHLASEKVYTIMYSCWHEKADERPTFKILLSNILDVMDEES
T1 sequence (Q96SW2 whole entry partner): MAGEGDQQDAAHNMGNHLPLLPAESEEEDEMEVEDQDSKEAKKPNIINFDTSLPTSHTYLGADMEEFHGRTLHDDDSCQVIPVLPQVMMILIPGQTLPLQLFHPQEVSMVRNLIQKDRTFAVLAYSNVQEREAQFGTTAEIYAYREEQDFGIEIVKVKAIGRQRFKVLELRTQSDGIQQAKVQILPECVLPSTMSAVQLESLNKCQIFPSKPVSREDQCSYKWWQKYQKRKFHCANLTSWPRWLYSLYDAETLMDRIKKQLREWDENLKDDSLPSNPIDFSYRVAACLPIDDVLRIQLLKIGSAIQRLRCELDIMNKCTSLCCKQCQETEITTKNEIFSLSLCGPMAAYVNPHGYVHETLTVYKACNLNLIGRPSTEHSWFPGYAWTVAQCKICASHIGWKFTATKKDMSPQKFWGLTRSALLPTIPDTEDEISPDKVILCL

Nc1ncnc2c1c(-c1ccc(Oc3ccccc3)cc1)nn2[C@@H]1CCCN(C(=O)c2ccc(CNc3ccc4c(c3)C(=O)N(C3CCC(=O)NC3=O)C4=O)cc2)C1 (stereo partly specified)
half-life at 1 µM [1]: 2.26 h
microsomal CLint at 1 µM [2]: 5.45 µL/min/mg
half-life [3]: 0.98 h
Activity [4]: 18.3%
half-life [5]: 0.52 h
solubility [6]: Soluble
clearance [7]: 11.8 mL/min/kg
half-life at 1 µM [8]: 5.11 h
Activity [9]: 20.7%
Cmax [10]: 252 ng/mL
AUC(0-t) at 24 h [11]: 336 ng·h/mL
microsomal CLint at 1 µM [12]: 7.66 µL/min/mg
Papp B→A at 2 h, 10 µM [13]: 0.01 ×10⁻⁶ cm/s
AUC(0-t) at 24 h [14]: 2810 ng·h/mL
microsomal CLint at 1 µM [15]: 10.2 µL/min/mg
Tmax [16]: 0.5 h
microsomal CLint at 1 µM [17]: 4.52 µL/min/mg
recovery at 2 h, 10 µM [18]: 111%
Activity [19]: Active
recovery at 2 h, 10 µM [20]: 116%
Vd [21]: 0.998 L/kg
microsomal CLint at 1 µM [22]: 9.83 µL/min/mg
half-life at 1 µM [23]: 4.24 h
solubility [24]: Soluble
bioavailability [25]: 4.78%
half-life at 1 µM [26]: 2.35 h
Papp A→B at 2 h, 10 µM [27]: 0.016 ×10⁻⁶ cm/s
half-life at 1 µM [28]: 3.02 h

Nc1ncnc2c1c(-c1ccc(Oc3ccccc3)cc1)nn2[C@@H]1CCCN(C(=O)c2ccc(Nc3ccc4c(c3)CN(C3CCC(=O)NC3=O)C4=O)cc2)C1 (stereo partly specified)
Activity [29]: 12%
Activity [4]: 6.9%

Nc1ncnc2c1c(-c1ccc(Oc3ccccc3)cc1)nn2C1CCN(C2CN(C3CN(c4ccc5c(c4)C(=O)N(C4CCC(=O)NC4=O)C5=O)C3)C2)CC1 (stereo unspecified)
solubility [6]: Insoluble
solubility [24]: Insoluble

Nc1ncnc2c1c(-c1ccc(Oc3ccccc3)cc1)nn2[C@@H]1CCCN(C(=O)Nc2ccc3c(c2)C(=O)N(C2CCC(=O)NC2=O)C3=O)C1 (stereo partly specified)
Activity [30]: 100%

CC(C)NCC(O)COc1ccc(CC(N)=O)cc1 (stereo unspecified) [ATENOLOL]
recovery at 2 h, 10 µM [18]: 94.4%
recovery at 2 h, 10 µM [20]: 99.5%

Nc1ncnc2c1c(-c1ccc(Oc3ccccc3)cc1)nn2[C@@H]1CCCN(C(=O)c2cn(CCOCCOCCOCCCc3cccc4c3CN(C3CCC(=O)NC3=O)C4=O)nn2)C1 (stereo partly specified)
Activity [4]: 28.5%
solubility [6]: Insoluble
Activity [19]: Active
solubility [24]: Insoluble

C=CC(=O)N1CCC[C@@H](n2nc(-c3ccc(Oc4ccccc4)cc3)c3c(N)ncnc32)C1 [IBRUTINIB]
solubility [6]: Soluble
solubility [24]: Insoluble
